This is an account of results in ChEMBL document CHEMBL4406821, “Novel dual inhibitors targeting CDK4 and VEGFR2 synergistically suppressed cancer progression and angiogenesis” (Eur J Med Chem, 2019).

Active and inactive are the calls of the source.

For data set [1], the target named is SRSF protein kinase 2 (Homo sapiens) (UniProt P78362). As to the kind of experiment: Inhibition of recombinant human SRPK2 (46 to end residues) at 1 uM using RSRSRSRSRSRSRSR as substrate incubated for 40 mins in presence of [gamma-33P]-ATP by scintillation counting method relative to control.
Data set [2] deals with SiHa. As to the kind of experiment: Induction of apoptosis in human SiHa cells assessed as increase in early apoptotic cells at 20 to 40 nM incubated for 48 hrs by annexin V FITC and propidium iodide staining based flow cytometry. In kind it is functional, cell-based. An outline of the steps: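 Annexin V-FITC/PI double staining with flow-cytometric readout. MDA-MB-231, T-47D, SiHa and HeLa cells were treated with graded concentrations for 48 h. MDA-MB-231 and T-47D were grown in DMEM and SiHa in 1640 medium, each with 10% FBS and 1% penicillin/streptomycin at 37°C under 5% CO2. Early- and late-stage apoptotic fractions were scored.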
A general note: Flow cytometry measures light scatter and fluorescence of single cells or particles in a stream.

Data set [3] deals with Protein-tyrosine kinase 6 (Homo sapiens) (UniProt Q13882). As to the kind of experiment: Inhibition of recombinant full length human BRK at 1 uM using poly(Glu, Tyr) 4:1 as substrate incubated for 40 mins in presence of [gamma-33P]-ATP by scintillation counting method relative to control. In outline:
(§1)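 Kinase panel profiling at 1 μM performed by Eurofins KinaseProfiler; percent inhibition reported as mean of two independent experiments.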

The target in data set [4] is Serine/threonine-protein kinase 38-like (Homo sapiens) (UniProt Q9Y2H1). As to the kind of experiment: Inhibition of recombinant human NDR2 (83 to end residues) at 1 uM using RSRSRSRSRSRSRSR as substrate incubated for 40 mins in presence of [gamma-33P]-ATP by scintillation counting method relative to control.
The nature of data set [5]: Toxicity in NOD/SCID BALB/c mouse xenografted with human SiHa cells assessed as effect on blood parameter by measuring neutrophils content at 40 mg/kg, po administered once two days for 4 times by hematology analyzer. The data set is classed as organism-based. To be noted: in vivo.
For data set [6], the target named is Serine/threonine-protein kinase WNK1 (Homo sapiens) (UniProt Q9H4A3). As to the kind of experiment: Inhibition of recombinant human WNK1 (1 to 491 residues) at 1 uM using myelin basic protein as substrate incubated for 40 mins in presence of [gamma-33P]-ATP by scintillation counting method relative to control. An outline of the steps: (§2)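 Tested at a single 1 uM in an outsourced commercial kinase-profiling panel, read as percent inhibition. Each value is the mean of two independent experiments.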

Data set [7] concerns the target Serine/threonine-protein kinase ULK3 (Homo sapiens) (UniProt Q6PHR2). As to the kind of experiment: Inhibition of recombinant human full length ULK3 at 1 uM using casein as substrate incubated for 40 mins in presence of [gamma-33P]-ATP by scintillation counting method relative to control.
Data set [8] addresses MAP kinase-interacting serine/threonine-protein kinase 2 (Homo sapiens) (UniProt Q9HBH9). As to the kind of experiment: Inhibition of recombinant human full length MNK2 at 1 uM using myelin basic protein as substrate incubated for 40 mins in presence of [gamma-33P]-ATP by scintillation counting method relative to control.
A short description of data set [9]: Half life in Sprague-Dawley rat at 10 mg/kg, iv by HPLC-MS analysis. To be noted: in vivo. The data set is classed as ADME, organism-based. In outline: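 Rats fitted with jugular vein catheters for serial blood sampling. Compound dissolved in saline with 5% (v/v) DMSO and given as a single 10 mg/kg dose iv or po after an overnight fast, n = 5 per group. Plasma isolated at once and measured by HPLC with tandem MS detection. Parameters derived by noncompartmental fitting.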

A short description of data set [10]: Toxicity in BALB/c mouse assessed as toxic effects in spleen at 40 mg/kg, po administered for 48 hrs by hematoxylin and eosin staining method. To be noted: in vivo.
In data set [11] the target is eIF-2-alpha kinase GCN2 (Homo sapiens) (UniProt Q9P2K8). As to the kind of experiment: Inhibition of recombinant full length human GCN2 at 1 uM using RSRSRSRSRSRSRSR as substrate incubated for 40 mins in presence of [gamma-33P]-ATP by scintillation counting method relative to control. In outline:
as §2

Data set [12] concerns the target Bone morphogenetic protein receptor type-2 (Homo sapiens) (UniProt Q13873). As to the kind of experiment: Inhibition of recombinant human BMPR2 (172 to 734 residues) at 1 uM using myelin ba as substrate incubated for 120 mins in presence of [gamma-33P]-ATP by scintillation counting method relative to control. In outline: as §1
The test system of data set [13] is SiHa. The data set is described as follows: Antitumor activity against human SiHa cells xenografted in orally dosed NOD/SCID BALB/c mouse assessed as reduction in Ki67 expression measured after 21 days by hematoxylin and eosin staining based immunohistochemistry. In kind it is functional, organism-based. In outline: (§3)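 Female NOD/SCID Balb/c mice, 6–8 weeks old, received 2×10^6 SiHa cells subcutaneously in the right flank. Once tumors reached 100 mm³, mice were randomized, 5 per group, and gavaged once daily for 21 days. Formalin-fixed, paraffin-embedded tumor sections were stained with Ki67 or CD31 antibody (1:100, 4 °C overnight), then biotin secondary and ABC-peroxidase/DAB, with hematoxylin counterstain.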

The target in data set [14] is Aurora kinase B (Homo sapiens) (UniProt Q96GD4). As to the kind of experiment: Inhibition of recombinant full length human Aurora-B at 1 uM using AKRRRLSSLRA as substrate incubated for 40 mins in presence of [gamma-33P]-ATP by scintillation counting method relative to control. In outline: as §1
Data set [15] deals with 5'-AMP-activated protein kinase catalytic subunit alpha-1 (Homo sapiens) (UniProt Q13131). As to the kind of experiment: Inhibition of recombinant full length human AMPKalpha1 at 1 uM using AMARAASAAALAR as substrate incubated for 40 mins in presence of [gamma-33P]-ATP by scintillation counting method relative to control. An outline of the steps:
as §1

Another data set deals with MDA-MB-231. The data set is described as follows: Antiproliferative activity against human MDA-MB-231 cells at 20 to 40 nM assessed as reduction in cell viability incubated for 48 hrs by EdU staining based laser scanning confocal microscopy. In kind it is functional. In outline:
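Cells, 5×10^4, were seeded in 24-well plates and treated for 48 h. They were then labeled using an EdU Apollo 488 imaging kit with Hoechst 33342 nuclear stain and imaged by laser scanning confocal microscopy. Percent EdU-positive cells = EdU-positive/Hoechst-stained × 100%.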

For data set [16], the target named is SRSF protein kinase 3 (Homo sapiens) (UniProt Q9UPE1). The data set is described as follows: Inhibition of recombinant human full length MSSK1 at 1 uM using ERMRPRKRQGSVRRRV as substrate incubated for 40 mins in presence of [gamma-33P]-ATP by scintillation counting method relative to control.
Data set [17] can be described thus: Toxicity in NOD/SCID BALB/c mouse xenografted with human SiHa cells assessed as effect on blood parameter by measuring MPV at 40 mg/kg, po administered once two days for 4 times by hematology analyzer. The data set is classed as organism-based. To be noted: in vivo.
The target in data set [18] is Serine/threonine-protein kinase 25 (Homo sapiens) (UniProt O00506). The data set is described as follows: Inhibition of recombinant human STK25 (1 to 308 residues) at 1 uM using RLGRDKYKTLRQIRQ as substrate incubated for 40 mins in presence of [gamma-33P]-ATP by scintillation counting method relative to control.
Data set [19] relates to SiHa. The data set is described as follows: Antiangiogenic activity against human SiHa cells xenografted in NOD/SCID BALB/c mouse assessed as reduction in CD31 expression at 40 mg/kg, po measured after 21 days by hematoxylin and eosin staining based immunohistochemistry. The data set is classed as functional, organism-based. In outline: as §3

Sequence of Serine/threonine-protein kinase 25 (Homo sapiens) (O00506 whole entry, looked up, the tested form may be a part): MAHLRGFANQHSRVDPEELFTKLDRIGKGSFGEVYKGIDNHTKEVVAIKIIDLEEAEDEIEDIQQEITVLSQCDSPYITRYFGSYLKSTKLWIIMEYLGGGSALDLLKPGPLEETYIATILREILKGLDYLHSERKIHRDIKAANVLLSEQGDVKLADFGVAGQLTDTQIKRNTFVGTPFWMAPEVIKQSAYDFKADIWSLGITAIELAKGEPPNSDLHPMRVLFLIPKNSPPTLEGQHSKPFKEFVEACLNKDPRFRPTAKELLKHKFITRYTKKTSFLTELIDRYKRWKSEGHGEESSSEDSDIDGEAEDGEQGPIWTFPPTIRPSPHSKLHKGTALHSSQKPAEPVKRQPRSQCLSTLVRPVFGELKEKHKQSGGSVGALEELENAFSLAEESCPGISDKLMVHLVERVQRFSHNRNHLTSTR
Sequence of Protein-tyrosine kinase 6 (Homo sapiens) (Q13882 whole entry, looked up): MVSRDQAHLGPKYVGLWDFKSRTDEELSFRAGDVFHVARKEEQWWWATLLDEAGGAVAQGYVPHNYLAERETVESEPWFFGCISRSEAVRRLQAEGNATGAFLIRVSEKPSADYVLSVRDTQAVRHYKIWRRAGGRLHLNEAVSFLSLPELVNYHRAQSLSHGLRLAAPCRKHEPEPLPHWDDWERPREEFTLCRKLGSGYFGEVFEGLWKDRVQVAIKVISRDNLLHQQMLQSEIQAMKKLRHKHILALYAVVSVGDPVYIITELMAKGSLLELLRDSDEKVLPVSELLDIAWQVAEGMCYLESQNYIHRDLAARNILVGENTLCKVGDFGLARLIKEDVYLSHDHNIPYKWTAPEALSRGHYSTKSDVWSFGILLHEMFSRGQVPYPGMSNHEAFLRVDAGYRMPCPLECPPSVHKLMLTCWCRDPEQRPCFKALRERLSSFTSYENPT
Sequence of SRSF protein kinase 3 (Homo sapiens) (Q9UPE1 whole entry): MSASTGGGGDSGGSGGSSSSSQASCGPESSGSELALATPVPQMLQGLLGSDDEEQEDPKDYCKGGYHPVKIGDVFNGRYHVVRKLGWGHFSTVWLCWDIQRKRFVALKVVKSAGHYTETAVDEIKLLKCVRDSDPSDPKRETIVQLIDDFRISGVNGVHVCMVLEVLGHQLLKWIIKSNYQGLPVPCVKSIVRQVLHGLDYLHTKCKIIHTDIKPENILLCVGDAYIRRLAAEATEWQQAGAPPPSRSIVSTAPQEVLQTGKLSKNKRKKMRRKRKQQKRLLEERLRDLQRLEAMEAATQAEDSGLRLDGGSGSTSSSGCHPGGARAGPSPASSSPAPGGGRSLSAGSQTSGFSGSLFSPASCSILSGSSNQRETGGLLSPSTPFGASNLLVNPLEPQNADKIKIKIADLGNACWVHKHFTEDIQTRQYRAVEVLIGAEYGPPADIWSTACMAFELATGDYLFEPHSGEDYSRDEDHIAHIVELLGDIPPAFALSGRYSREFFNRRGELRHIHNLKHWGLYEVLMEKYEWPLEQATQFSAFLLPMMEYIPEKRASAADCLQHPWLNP
Sequence of Serine/threonine-protein kinase 38-like (Homo sapiens) (Q9Y2H1 2-464 limits assumed): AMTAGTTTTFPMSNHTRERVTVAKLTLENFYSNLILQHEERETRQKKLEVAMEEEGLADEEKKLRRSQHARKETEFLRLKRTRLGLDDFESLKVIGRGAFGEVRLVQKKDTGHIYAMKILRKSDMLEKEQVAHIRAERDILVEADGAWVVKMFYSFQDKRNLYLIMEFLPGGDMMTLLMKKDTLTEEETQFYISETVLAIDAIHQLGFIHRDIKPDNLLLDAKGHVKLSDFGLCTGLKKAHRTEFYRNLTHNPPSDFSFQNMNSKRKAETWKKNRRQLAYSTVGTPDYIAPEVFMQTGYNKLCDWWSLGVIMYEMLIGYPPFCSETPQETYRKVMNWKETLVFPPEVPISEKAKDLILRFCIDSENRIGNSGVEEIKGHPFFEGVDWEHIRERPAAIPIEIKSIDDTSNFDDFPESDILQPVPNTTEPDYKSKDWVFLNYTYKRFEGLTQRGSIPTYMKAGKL
Sequence of Serine/threonine-protein kinase ULK3 (Homo sapiens) (Q6PHR2 whole entry): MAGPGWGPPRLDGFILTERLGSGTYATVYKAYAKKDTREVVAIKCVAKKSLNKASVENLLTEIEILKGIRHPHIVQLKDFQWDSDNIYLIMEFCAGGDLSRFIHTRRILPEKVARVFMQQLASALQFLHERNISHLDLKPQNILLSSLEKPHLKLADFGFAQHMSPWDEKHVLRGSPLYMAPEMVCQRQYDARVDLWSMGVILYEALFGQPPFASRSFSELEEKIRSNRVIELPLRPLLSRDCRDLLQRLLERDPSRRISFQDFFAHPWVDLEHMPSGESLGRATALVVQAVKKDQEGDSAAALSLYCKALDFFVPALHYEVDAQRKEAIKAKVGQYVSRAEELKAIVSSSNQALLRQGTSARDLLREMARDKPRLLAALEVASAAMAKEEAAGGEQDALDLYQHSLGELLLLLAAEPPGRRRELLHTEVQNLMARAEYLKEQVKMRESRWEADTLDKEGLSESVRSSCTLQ
Sequence of Aurora kinase B (Homo sapiens) (Q96GD4 whole entry): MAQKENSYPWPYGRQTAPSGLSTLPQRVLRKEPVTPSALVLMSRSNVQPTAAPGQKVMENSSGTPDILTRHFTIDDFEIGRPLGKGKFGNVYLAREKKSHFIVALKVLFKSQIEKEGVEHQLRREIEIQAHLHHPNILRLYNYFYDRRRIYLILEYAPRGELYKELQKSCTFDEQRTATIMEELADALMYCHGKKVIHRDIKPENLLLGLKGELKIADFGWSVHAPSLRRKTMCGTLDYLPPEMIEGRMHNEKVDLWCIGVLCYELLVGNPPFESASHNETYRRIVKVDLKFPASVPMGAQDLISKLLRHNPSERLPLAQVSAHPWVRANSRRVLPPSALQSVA
Sequence of Bone morphogenetic protein receptor type-2 (Homo sapiens) (Q13873 whole entry, the tested form may be a part): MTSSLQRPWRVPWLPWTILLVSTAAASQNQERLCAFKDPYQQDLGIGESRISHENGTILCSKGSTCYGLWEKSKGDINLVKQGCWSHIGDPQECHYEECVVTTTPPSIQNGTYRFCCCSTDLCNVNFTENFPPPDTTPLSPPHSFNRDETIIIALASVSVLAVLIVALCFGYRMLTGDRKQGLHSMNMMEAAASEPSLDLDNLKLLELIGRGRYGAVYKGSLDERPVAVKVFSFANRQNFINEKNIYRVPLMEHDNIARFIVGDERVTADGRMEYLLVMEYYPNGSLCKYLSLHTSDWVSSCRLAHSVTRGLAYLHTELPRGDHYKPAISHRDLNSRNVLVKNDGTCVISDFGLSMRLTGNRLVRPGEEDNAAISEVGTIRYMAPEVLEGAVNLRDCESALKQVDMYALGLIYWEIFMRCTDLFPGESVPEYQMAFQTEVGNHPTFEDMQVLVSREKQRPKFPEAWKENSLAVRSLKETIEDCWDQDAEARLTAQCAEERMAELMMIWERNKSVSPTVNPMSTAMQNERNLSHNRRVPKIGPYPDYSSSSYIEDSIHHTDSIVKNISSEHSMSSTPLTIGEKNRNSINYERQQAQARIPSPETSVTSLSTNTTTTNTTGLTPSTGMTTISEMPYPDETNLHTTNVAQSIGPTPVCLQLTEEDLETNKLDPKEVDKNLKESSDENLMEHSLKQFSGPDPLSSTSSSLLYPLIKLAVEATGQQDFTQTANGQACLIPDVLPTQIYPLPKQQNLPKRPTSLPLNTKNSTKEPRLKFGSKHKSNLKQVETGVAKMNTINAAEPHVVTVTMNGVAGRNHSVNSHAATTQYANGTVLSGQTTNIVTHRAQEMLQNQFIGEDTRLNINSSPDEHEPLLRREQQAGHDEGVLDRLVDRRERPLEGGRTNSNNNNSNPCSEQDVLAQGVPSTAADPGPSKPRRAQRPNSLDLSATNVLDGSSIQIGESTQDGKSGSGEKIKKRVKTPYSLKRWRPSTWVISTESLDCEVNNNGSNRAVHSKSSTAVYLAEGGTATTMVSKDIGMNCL
Sequence of SRSF protein kinase 2 (Homo sapiens) (P78362 whole entry, looked up): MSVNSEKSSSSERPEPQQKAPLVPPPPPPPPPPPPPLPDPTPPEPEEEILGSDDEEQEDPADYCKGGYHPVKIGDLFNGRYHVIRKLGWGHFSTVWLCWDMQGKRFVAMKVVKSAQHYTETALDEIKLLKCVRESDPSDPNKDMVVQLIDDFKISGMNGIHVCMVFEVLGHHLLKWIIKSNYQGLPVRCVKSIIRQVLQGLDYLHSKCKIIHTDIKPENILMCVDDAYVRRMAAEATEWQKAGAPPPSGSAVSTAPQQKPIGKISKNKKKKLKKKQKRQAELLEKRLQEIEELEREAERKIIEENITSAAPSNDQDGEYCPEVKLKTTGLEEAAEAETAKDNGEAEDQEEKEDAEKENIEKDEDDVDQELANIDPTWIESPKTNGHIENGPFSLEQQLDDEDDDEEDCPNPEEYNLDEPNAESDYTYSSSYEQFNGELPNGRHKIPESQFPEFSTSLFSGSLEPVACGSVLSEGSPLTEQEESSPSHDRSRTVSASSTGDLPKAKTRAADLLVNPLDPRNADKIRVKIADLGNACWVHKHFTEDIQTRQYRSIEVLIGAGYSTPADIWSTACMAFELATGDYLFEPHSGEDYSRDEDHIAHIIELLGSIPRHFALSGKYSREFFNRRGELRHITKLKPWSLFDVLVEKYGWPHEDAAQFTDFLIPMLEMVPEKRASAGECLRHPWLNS
Sequence of 5'-AMP-activated protein kinase catalytic subunit alpha-1 (Homo sapiens) (Q13131 whole entry, looked up): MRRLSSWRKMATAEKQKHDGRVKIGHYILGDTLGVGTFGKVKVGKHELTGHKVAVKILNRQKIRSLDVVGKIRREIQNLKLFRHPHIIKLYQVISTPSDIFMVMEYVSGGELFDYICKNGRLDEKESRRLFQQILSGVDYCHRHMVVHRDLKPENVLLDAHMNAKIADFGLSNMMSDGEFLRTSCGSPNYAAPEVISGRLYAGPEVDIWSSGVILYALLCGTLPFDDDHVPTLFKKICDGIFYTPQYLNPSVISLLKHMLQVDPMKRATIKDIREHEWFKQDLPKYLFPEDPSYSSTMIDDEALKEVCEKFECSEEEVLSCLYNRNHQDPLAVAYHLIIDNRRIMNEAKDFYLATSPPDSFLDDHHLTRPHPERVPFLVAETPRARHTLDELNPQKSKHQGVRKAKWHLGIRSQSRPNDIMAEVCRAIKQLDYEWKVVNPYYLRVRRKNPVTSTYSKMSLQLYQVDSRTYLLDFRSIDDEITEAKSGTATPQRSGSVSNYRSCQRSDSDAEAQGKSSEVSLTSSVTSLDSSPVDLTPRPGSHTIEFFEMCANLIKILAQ

The inhibition is the share of the control response that was lost under treatment. A word on the half-life: it is the time needed for the level to fall by half in the phase considered. Higher therefore signals slow loss. Take `Cc1ccc(NC(=O)C2(C(=O)Nc3ccc(Nc4ncc(F)c(-c5cc(F)c6nc(C)n(C(C)C)c6c5)n4)cc3)CC2)cc1`: the inhibition in [1] is 17%; in [3] it was 22%; in data set [4] it was 33%; in [6], 0%; in data set [7] it was 37%; in data set [8], 10%. Further, the inhibition is 0% in data set [11]; 78% in data set [12]; “Dose-dependent effect” in the data set with SiHa [13]; 64% in data set [14]; 40% in data set [15]; 2% in [16]. Besides, the inhibition in [18] was found to be 26%. The outcome with SiHa [2] was Active. Moreover, the Activity result in [5], in [10] and in [17] was “Non-Toxic” throughout. Further, in data set [9], the half-life was 2 h. Moreover, in the data set on MDA-MB-231, the inhibition entry was “Active”.
Take `COc1cc2nccc(Oc3ccc(NC(=O)C4(C(=O)Nc5ccc(F)cc5)CC4)cc3)c2cc1OC` [CABOZANTINIB]: in the data set on SiHa [19], the inhibition entry is “Active”.
